Measured values published in ChEMBL document CHEMBL5329174, “Discovery of benzoxazole-thiazolidinone hybrids as promising antibacterial agents against Staphylococcus aureus and Enterococcus species” (RSC Med Chem, 2023).
Values after ≈ are worked out from the molar mass of the structure shown.

Assays:
Escherichia coli = test: Antibacterial activity against Escherichia coli ATCC 25922 assessed as reduction in bacterial growth; format: functional
Summary of the method: (§1)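 CLSI broth microdilution in cation-supplemented Mueller–Hinton broth II; overnight starter cultures (37 °C, shaking, 18–24 h) adjusted by OD600 to ~10^6 CFU/mL. Compounds dosed from DMSO stocks (10 mg/mL stock) as two-fold dilutions, 64–0.5 mg/L. Plates held 37 °C, 18–24 h. MIC = lowest concentration without visible growth. Three independent runs, each in duplicate.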

Staphylococcus aureus [1] = test: Antibacterial activity against Staphylococcus aureus ATCC 29213 assessed as reduction in bacterial growth; format: functional; summary of the method: as §1
Klebsiella pneumoniae = test: Antibacterial activity against Klebsiella pneumoniae BAA-1705 assessed as reduction in bacterial growth; format: functional; summary of the method: as §1
Acinetobacter baumannii = test: Antibacterial activity against Acinetobacter baumannii BAA-1605 assessed as reduction in bacterial growth; format: functional; summary of the method: as §1
Pseudomonas aeruginosa = test: Antibacterial activity against Pseudomonas aeruginosa ATCC 27853 assessed as reduction in bacterial growth; format: functional; summary of the method: as §1
[2] = Cytotoxicity against african green monkey Vero cells assessed as reduction in cell viability incubated for 72 hrs by MTT assay; format: toxicity, cell-based; settings: chlorocebus sabaeus
Summary of the method: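 Vero (ATCC CCL-81) cells seeded at ~10^3 per well, 37 °C, 5% CO2. After 24 h, compound added at 100–12.5 μg/mL for 72 h. MTT then given for 4 h at 37 °C, formazan dissolved in DMSO, absorbance read at 540 nm. CC50 taken as the concentration giving 50% viability loss; doxorubicin as positive control; triplicate.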

Staphylococcus aureus [3] = test: Antibacterial activity against methicilin-resistant Staphylococcus aureus NRS 100 assessed as reduction in bacterial growth; format: functional
Summary of the method: (§2)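 CLSI broth microdilution in cation-supplemented Mueller–Hinton broth II. Starter cultures were grown overnight at 37 °C with shaking from a single MHA colony, then diluted by OD600 to ~10^6 CFU/mL. Compounds came from 10 mg/mL DMSO stocks and were tested two-fold from 64 to 0.5 mg/L. Plates were incubated 37 °C for 18–24 h. MIC was taken as the lowest concentration with no visible growth. Three independent runs, each in duplicate.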

Staphylococcus aureus [4] = test: Antibacterial activity against methicilin-resistant Staphylococcus aureus NRS 119 assessed as reduction in bacterial growth; format: functional; summary of the method: as §2
Staphylococcus aureus [5] = test: Antibacterial activity against methicilin-resistant Staphylococcus aureus NRS 129 assessed as reduction in bacterial growth; format: functional; summary of the method: as §2
Staphylococcus aureus [6] = test: Antibacterial activity against methicilin-resistant Staphylococcus aureus NRS 186 assessed as reduction in bacterial growth; format: functional; summary of the method: as §2
Staphylococcus aureus [7] = test: Antibacterial activity against methicilin-resistant Staphylococcus aureus NRS 191 assessed as reduction in bacterial growth; format: functional; summary of the method: as §2
Staphylococcus aureus [8] = test: Antibacterial activity against methicilin-resistant Staphylococcus aureus NRS 192 assessed as reduction in bacterial growth; format: functional; summary of the method: as §2
Staphylococcus aureus [9] = test: Antibacterial activity against methicilin-resistant Staphylococcus aureus NRS 193 assessed as reduction in bacterial growth; format: functional; summary of the method: as §2
Staphylococcus aureus [10] = test: Antibacterial activity against methicilin-resistant Staphylococcus aureus NRS 194 assessed as reduction in bacterial growth; format: functional; summary of the method: as §2
Staphylococcus aureus [11] = test: Antibacterial activity against methicilin-resistant Staphylococcus aureus NRS 198 assessed as reduction in bacterial growth; format: functional; summary of the method: as §2
Staphylococcus aureus [12] = test: Antibacterial activity against vancomycin-resistant Staphylococcus aureus VRS 1 assessed as reduction in bacterial growth; format: functional; summary of the method: as §2
Staphylococcus aureus [13] = test: Antibacterial activity against vancomycin-resistant Staphylococcus aureus VRS 4 assessed as reduction in bacterial growth; format: functional; summary of the method: as §2
Staphylococcus aureus [14] = test: Antibacterial activity against vancomycin-resistant Staphylococcus aureus VRS 12 assessed as reduction in bacterial growth; format: functional; summary of the method: as §2

Row | SMILES | MIC (Escherichia coli) [µg/mL] | MIC (Staphylococcus aureus [1]) [µg/mL] | MIC (Klebsiella pneumoniae) [µg/mL] | MIC (Acinetobacter baumannii) [µg/mL] | MIC (Pseudomonas aeruginosa) [µg/mL] | further results
1 | COc1cccc(/C=C2\S/C(=N/c3nc4ccccc4o3)NC2=O)c1 | > 64 | > 64 | > 64 | > 64 | > 64 | –
2 | O=C1N/C(=N\c2nc3ccccc3o2)S/C1=C\c1ccccc1F | > 64 | 16 (≈ 47.1 µM) | > 64 | > 64 | > 64 | –
3 | O=C1N/C(=N\c2nc3ccccc3o2)S/C1=C\c1ccccc1O | > 64 | 4 (≈ 11.9 µM) | > 64 | > 64 | > 64 | –
4 | COc1cccc2c1C(=O)c1c(O)c3c(c(O)c1C2=O)C[C@@](O)(C(=O)CO)C[C@@H]3O[C@H]1C[C@H](N)[C@H](O)[C@H](C)O1 [DOXORUBICIN] | – | – | – | – | – | CC50 at 72 h [2]: 10 µg/mL (≈ 18.4 µM)
5 | C[C@@H](O)[C@H]1C(=O)N2C(C(=O)O)=C(S[C@@H]3CN[C@H](C(=O)N(C)C)C3)[C@H](C)[C@H]12 [MEROPENEM] | – | 0.125 (≈ 0.326 µM) | – | – | – | MIC (Staphylococcus aureus [3]): 32 µg/mL (≈ 83.4 µM); MIC (Staphylococcus aureus [4]): 64 µg/mL (≈ 167 µM); MIC (Staphylococcus aureus [5]): 4 µg/mL (≈ 10.4 µM); MIC (Staphylococcus aureus [6]): 8 µg/mL (≈ 20.9 µM); MIC (Staphylococcus aureus [7]): 64 µg/mL (≈ 167 µM); MIC (Staphylococcus aureus [8]): 8 µg/mL (≈ 20.9 µM); MIC (Staphylococcus aureus [9]): 64 µg/mL (≈ 167 µM); MIC (Staphylococcus aureus [10]): 1 µg/mL (≈ 2.61 µM); MIC (Staphylococcus aureus [11]): 64 µg/mL (≈ 167 µM); MIC (Staphylococcus aureus [12]): 64 µg/mL (≈ 167 µM); MIC (Staphylococcus aureus [13]): 64 µg/mL (≈ 167 µM); MIC (Staphylococcus aureus [14]): 8 µg/mL (≈ 20.9 µM)
6 | O=C1N/C(=N\c2nc3ccccc3o2)S/C1=C\c1cccc([N+](=O)[O-])c1 | > 64 | > 64 | > 64 | > 64 | > 64 | –
